Source: ChEMBL document CHEMBL4390662, “Design, synthesis and biological evaluation of novel α-acyloxy carboxamides via Passerini reaction as caspase 3/7 activators” (Eur J Med Chem, 2019)
Converted amounts (≈) assume the structure as drawn. The source made the active and inactive calls. No cut-off for these calls is given here.

What was measured:
WI-38 = test: Cytotoxicity against human WI38 cells assessed as cell growth inhibition incubated for 72 hrs by MTT assay; type: cell-based; settings: for IC50: Homo sapiens, WI-38, 72 h; for EC100: human, wi-38, 72 h
Method in brief: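 Wi-38 fibroblasts grown in DMEM with 10% FBS and seeded at 5×10^3 per well. Attachment 24 h, then serial concentrations for 72 h at 37°C, 5% CO2. MTT stock (5 mg/mL) added for 3 h at 37°C, DMSO solubilization, absorbance at 570 nm. IC50 estimated.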

Staphylococcus aureus [1] = test: Antimicrobial activity against Staphylococcus aureus ATCC 25923 incubated for 24 hrs by agar well diffusion assay; type: functional
Method in brief: (§1)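 Nutrient agar spread with 100 µL inoculum: bacteria at 1×10^8 CFU/mL, fungi at 1×10^6 CFU/mL. 10 mm wells loaded with 100 µL of compound in DMSO (final 1 mg/mL). Bacteria incubated 24 h at 37 °C, fungi 48 h at 28 °C. Inhibition zones measured in mm. Ciprofloxacin and fluconazole standards at 1 mg/mL, DMSO negative control.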

Pseudomonas aeruginosa = test: Antimicrobial activity against Pseudomonas aeruginosa ATCC 27853 incubated for 24 hrs by agar well diffusion assay; type: functional; method in brief: as §1
[2] = Selectivity index, ratio of IC50 for human WI38 cells to IC50 for human MCF7 cells; type: toxicity; settings: WI38 cells versus MCF7 cells, read-out: Ratio IC50
Method in brief: (§2)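 SI calculated as IC50 on normal Wi-38 fibroblasts divided by IC50 on the cancer cell line. Both came from 72 h MTT assays.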

Enterococcus faecalis = test: Antimicrobial activity against Enterococcus faecalis ATCC 29212 incubated for 24 hrs by agar well diffusion assay; type: functional; method in brief: as §1
HepG2 = test: Cytotoxicity against human HepG2 cells assessed as cell growth inhibition incubated for 72 hrs by MTT assay; type: functional, cell-based; settings: HepG2, 72 h
Method in brief: (§3)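 Cells grown in RPMI-1640 with 10% FBS and seeded at 5×10^3 per well. After 24 h, serial concentrations given for 72 h at 37°C, 5% CO2. Then 5 mg/mL MTT stock added for 3 h, formazan dissolved in DMSO, A570 read. IC50 calculated from the curves.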

MCF7 [3] = test: Cytotoxicity against human MCF7 cells assessed as cell growth inhibition incubated for 72 hrs by MTT assay; type: functional, cell-based; settings: MCF7, 72 h; method in brief: as §3
[4] = Selectivity index, ratio of IC50 for human WI38 cells to IC50 for mouse NFS60 cells; method in brief: as §2
[5] = Selectivity index, ratio of IC50 for human WI38 cells to IC50 for human HepG2 cells; type: toxicity; settings: WI38 cells versus HepG2 cells, read-out: Ratio IC50; method in brief: as §2
NFS-60 = test: Cytotoxicity against mouse NFS60 cells assessed as cell growth inhibition incubated for 72 hrs by MTT assay; type: functional, cell-based; settings: NFS-60, 72 h; method in brief: as §3
Escherichia coli [6] = test: Antimicrobial activity against Escherichia coli ATCC 25922 incubated for 24 hrs by agar well diffusion assay; type: functional; method in brief: as §1
Candida albicans [7] = test: Antimicrobial activity against Candida albicans ATCC 90028 incubated for 48 hrs by agar well diffusion assay; type: functional; method in brief: as §1
MCF7 [8] = test: Potency index, ratio of doxorubicin IC50 to test compound IC50 against human MCF7 cells; type: functional
Escherichia coli [9] = test: Antimicrobial activity against Escherichia coli ATCC 25922 incubated for 24 hrs by microdilution assay; type: functional
Method in brief: (§4)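 Two-fold serial dilutions of test solutions made in Mueller Hinton broth and inoculated. Incubated at 37°C for 24 h. MIC taken as the lowest concentration with no growth. Ciprofloxacin is the antibacterial reference, fluconazole the antifungal one, and DMSO the blank.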

Candida albicans [10] = test: Antimicrobial activity against Candida albicans ATCC 90028 incubated for 24 hrs by microdilution assay; type: functional; method in brief: as §4
Staphylococcus aureus [11] = test: Antimicrobial activity against Staphylococcus aureus ATCC 25923 incubated for 24 hrs by microdilution assay; type: functional; method in brief: as §4

Compound | IC50 (WI-38) [nM] | EC100 (WI-38) [µM] | diameter of the inhibition zone (DIZ) (Staphylococcus aureus [1]) | diameter of the inhibition zone (DIZ) (Pseudomonas aeruginosa) | selectivity ratio [2] | diameter of the inhibition zone (DIZ) (Enterococcus faecalis) | IC50 (HepG2) [nM] | IC50 (MCF7 [3]) [nM] | Ratio IC50 [4] | selectivity ratio [5] | IC50 (NFS-60) [nM] | diameter of the inhibition zone (DIZ) (Escherichia coli [6]) | diameter of the inhibition zone (DIZ) (Candida albicans [7]) | Ratio IC50 (MCF7 [8]) | MIC (Escherichia coli [9]; ATCC 25922, 24 h) [µM] | MIC (Candida albicans [10]) | MIC (Staphylococcus aureus [11]) | MIC (Escherichia coli [9]) | MIC (Staphylococcus aureus [11]; ATCC 25923, 24 h) [µM]
Cc1ccc(C(=O)OC2(C(=O)Nc3ccc([N+](=O)[O-])cc3)CCCCC2)cc1 | 32 | 0.0064 | inactive | inactive | 3.27 | inactive | 61.2 | 9.8 | 0.704 | 0.522 | 45.4 | inactive | inactive | 2 - 4 |  |  |  |  | 
O=C(OC1(C(=O)Nc2ccc([N+](=O)[O-])cc2)CCCCC1)c1ccc(Cl)cc1 | 355 | 0.1128 | inactive | 16 mm | 23.7 | 13 mm | 21.8 | 15 | 34.466 | 16.3 | 10.3 | 14 mm | inactive |  | 1270 (≈ 512 µg/mL) | inactive | inactive |  | 
CCOC1(Nc2ccc([N+](=O)[O-])cc2)C(=O)c2ccccc2C1=O | 47 | 0.0285 | 12 mm | 16 mm | 1.35 | 13 mm | 38.9 | 34.9 | 1.69 | 1.21 | 27.8 | inactive | inactive |  |  | inactive |  | inactive | 1570 (≈ 512 µg/mL)
